Results taken from ChEMBL document CHEMBL1152533, “Synthesis and biological evaluation of 3,4-diaryl-5-aminoisoxazole derivatives” (Bioorg Med Chem, 2009).

How the values were obtained:
[1] = test system: A549; assay: Cytotoxicity against human A549 cells after 48 hrs by MTT assay; assay type: functional, cell-based; details: A549, 48 h
Procedure, shortened: (§1)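 MTT viability assay: cells exposed to compound for 48 h, MTT in RPMI-1640 added for a further 4 h at 37 °C, formazan dissolved in DMSO, absorbance at 570 nm. Triplicate wells, three independent experiments; IC50 (50% viability inhibition) computed by dose-effect analysis and reported as mean of three experiments. CA-4 as positive control.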

[2] = Cytotoxicity against human ECA109 cells after 48 hrs by MTT assay; assay type: functional, cell-based; details: ECa-109, 48 h; procedure, shortened: as §1
[3] = test system: PC-3; assay: Cytotoxicity against human PC3 cells after 48 hrs by MTT assay; assay type: functional, cell-based; details: PC-3, 48 h; procedure, shortened: as §1
[4] = test system: SMMC-7721; assay: Cytotoxicity against human SMMC7721 cells after 48 hrs by MTT assay; assay type: functional, cell-based; details: SMMC-7721, 48 h; procedure, shortened: as §1
[5] = test system: K562; assay: Cytotoxicity against human K562 cells after 48 hrs by MTT assay; assay type: functional, cell-based; details: K562, 48 h; procedure, shortened: as §1
[6] = Inhibition of bovine tubulin polymerization by fluorescent plate reader analysis; design: species or system Bos taurus
[7] = test system: SMMC-7721; assay: Cell cycle arrest in human SMMC7721 cells assessed as accumulation at S phase at 0.1 uM after 24 hrs by propidium iodide staining-based FACS analysis; assay type: functional
Procedure, shortened: (§2)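 SMMC-7721 cells (5 × 10⁴/mL) exposed 24 h to graded concentrations (0.01–1.0 µM) alongside DMSO and CA-4 controls; washed twice in PBS, fixed in 75% ethanol at −20 °C, RNase-treated at 37 °C for 0.5 h, stained with propidium iodide at 4 °C for 15 min, then analysed by flow cytometry for G2/M and S fractions.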

[8] = test system: SMMC-7721; assay: Cell cycle arrest in human SMMC7721 cells assessed as accumulation at G2/M phase at 0.1 uM after 24 hrs by propidium iodide staining-based FACS analysis; assay type: functional; procedure, shortened: as §2
[9] = test system: SMMC-7721; assay: Induction of apoptosis in human SMMC7721 cells at 0.5 uM after 48 hrs; assay type: functional
[10] = test system: SMMC-7721; assay: Induction of apoptosis in human SMMC7721 cells at 1 uM after 48 hrs; assay type: functional
[11] = test system: SMMC-7721; assay: Cell cycle arrest in human SMMC7721 cells assessed as accumulation at S phase at 1 uM after 24 hrs by propidium iodide staining-based FACS analysis; assay type: functional; procedure, shortened: as §2
[12] = test system: SMMC-7721; assay: Cell cycle arrest in human SMMC7721 cells assessed as accumulation at G2/M phase at 1 uM after 24 hrs by propidium iodide staining-based FACS analysis; assay type: functional; procedure, shortened: as §2
[13] = test system: SMMC-7721; assay: Induction of apoptosis in human SMMC7721 cells at 0.1 uM after 48 hrs; assay type: functional

SMILES | IC50 [1] [µM] | IC50 [2] [µM] | IC50 [3] [µM] | IC50 [4] [µM] | IC50 [5] [µM] | IC50 [6] [µM] | Activity [7] [%] | Activity [8] [%] | Activity [9] [%] | Activity [10] [%] | Activity [11] [%] | Activity [12] [%] | Activity [13] [%]
COc1ccc(-c2noc(N)c2-c2cc(OC)c(OC)c(OC)c2)cc1O | > 50 | > 50 | > 50 |  |  |  |  |  |  |  |  |  | 
COc1ccc(-c2c(-c3cc(OC)c(OC)c(OC)c3)noc2N(C(C)=O)C(C)=O)cc1OC | > 50 | > 50 | > 50 | > 50 | 4.29 |  |  |  |  |  |  |  | 
COc1cc(-c2noc(N)c2-c2cc(OC)c(OC)c(OC)c2)cc(OC)c1OC | > 50 | > 50 | > 50 | > 50 | 3.65 |  |  |  |  |  |  |  | 
COc1ccc(-c2noc(NC(C)=O)c2-c2cc(OC)c(OC)c(OC)c2)cc1OCc1ccccc1 | > 50 | > 50 | > 50 |  |  |  |  |  |  |  |  |  | 
COc1cc(-c2noc(NC(C)=O)c2-c2cc(OC)c(OC)c(OC)c2)cc(OC)c1OC | 21.1 | 13.9 | 14.9 | 24.6 | 3.97 |  |  |  |  |  |  |  | 
COc1ccc(-c2noc(N)c2-c2cc(OC)c(OC)c(OC)c2)cc1OC | > 50 | 1.66 | > 50 | > 50 | 1.4 |  |  |  |  |  |  |  | 
COc1ccc(-c2c(-c3cc(OC)c(OC)c(OC)c3)noc2NC(C)=O)cc1 | 10.7 | 10.8 | > 50 | > 50 | 0.38 |  |  |  |  |  |  |  | 
COc1ccc(-c2c(-c3cc(OC)c(OC)c(OC)c3)noc2N)cc1OC | > 50 | 20.6 | 21.1 | > 50 | 1.27 |  |  |  |  |  |  |  | 
COc1ccc(-c2c(-c3cc(OC)c(OC)c(OC)c3)noc2NC(C)=O)cc1OC | 19.8 | 17.7 | > 50 | 46.3 | 3.71 |  |  |  |  |  |  |  | 
COc1cc(-c2noc(N(C(C)=O)C(C)=O)c2-c2ccc(Cl)cc2)cc(OC)c1OC | > 50 | 39.8 | 2.63 | > 50 | 3.96 |  |  |  |  |  |  |  | 
COc1ccc(-c2c(-c3cc(OC)c(OC)c(OC)c3)noc2N)cc1 | 4.49 | 5.84 | 3.03 | 12 | 0.04 | 1.8 |  |  |  |  |  |  | 
COc1ccc(-c2noc(NC(C)=O)c2-c2cc(OC)c(OC)c(OC)c2)cc1O | > 50 | > 50 | > 50 |  |  |  |  |  |  |  |  |  | 
COc1ccc(/C=C\c2cc(OC)c(OC)c(OC)c2)cc1O [COMBRETASTATIN A4] | 0.42 | 4.5 | 5.4 | 3.22 | 0.046 |  |  |  |  |  |  |  | 
COc1ccc(-c2c(-c3cc(OC)c(OC)c(OC)c3)noc2N(C(C)=O)C(C)=O)cc1 | 0.43 | 0.39 | 0.36 | 1.36 | 0.068 | 2.1 | 50.4 | 41.5 | 70 | 72 | 24.3 | 70 | 37
COc1ccc(-c2noc(NC(C)=O)c2-c2cc(OC)c(OC)c(OC)c2)cc1OC | > 50 | > 50 | > 50 | > 50 | 8.75 |  |  |  |  |  |  |  | 
COc1ccc(-c2noc(N)c2-c2cc(OC)c(OC)c(OC)c2)cc1OCc1ccccc1 | 38.2 | > 50 | > 50 |  |  |  |  |  |  |  |  |  | 
COc1ccc(-c2noc(N)c2-c2cc(OC)c(OC)c(OC)c2)cc1 | 21.8 | 9.82 | 15 | 39.8 | 0.022 |  |  |  |  |  |  |  | 
COc1ccc(-c2noc(NC(C)=O)c2-c2cc(OC)c(OC)c(OC)c2)cc1 | > 50 | > 50 | > 50 | > 50 | 1 |  |  |  |  |  |  |  | 
COc1cc(-c2noc(N)c2-c2ccc(Cl)cc2)cc(OC)c1OC | > 50 | > 50 | > 50 | > 50 | 0.64 |  |  |  |  |  |  |  | 
COc1cc(-c2noc(NC(C)=O)c2-c2ccc(Cl)cc2)cc(OC)c1OC | 24.9 | 9.53 | 1.91 | > 50 | 3.62 |  |  |  |  |  |  |  | 
